The record followed here is ChEMBL document CHEMBL1799971, “Bivalent dopamine D2 receptor ligands: synthesis and binding properties” (J Med Chem, 2011).

One assay has as its target D(3) dopamine receptor (Homo sapiens, UniProt P35462). The experiment in a line: Displacement of [3H]spiperone from human D3 receptor expressed in CHO cells. It counts as cell-based.
For assay [1], the target named is T1, D(2) dopamine receptor (Homo sapiens, UniProt P14416). The assay can be described thus: Displacement of [3H]spiperone from human D2long receptor expressed in CHO cells.
T1 sequence (P14416 whole entry): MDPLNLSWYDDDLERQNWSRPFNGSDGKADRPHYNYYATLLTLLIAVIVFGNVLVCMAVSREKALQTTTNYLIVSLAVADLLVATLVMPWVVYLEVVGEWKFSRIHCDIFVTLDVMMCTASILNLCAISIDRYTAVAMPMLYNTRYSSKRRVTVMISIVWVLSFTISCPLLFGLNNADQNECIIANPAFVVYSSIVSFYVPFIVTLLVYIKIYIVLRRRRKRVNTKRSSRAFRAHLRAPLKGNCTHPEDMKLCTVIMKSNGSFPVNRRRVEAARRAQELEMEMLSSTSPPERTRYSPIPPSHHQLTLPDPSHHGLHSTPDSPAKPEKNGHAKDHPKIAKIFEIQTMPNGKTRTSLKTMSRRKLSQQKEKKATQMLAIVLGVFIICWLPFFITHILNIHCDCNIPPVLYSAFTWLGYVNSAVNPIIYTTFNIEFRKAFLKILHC
In a further assay the target is D(1A) dopamine receptor (Sus scrofa, UniProt P50130). The assay can be described thus: Displacement of [3H]SCH23390 from D1 receptor from porcine cerebral cortex homogenates. It counts as tissue-based. In short, it runs like this:
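Porcine cerebral cortex homogenate membranes at 40–60 μg/mL protein (Lowry, BSA standard). Competition curves were fitted to a sigmoid by nonlinear regression, with log EC50 and Hill coefficient as free parameters.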

Assay [2] addresses T1, D(2) dopamine receptor. The experiment in a line: Displacement of [3H]spiperone from human D2short receptor expressed in CHO cells. It counts as cell-based.
The target in the next assay is T2, D(4) dopamine receptor (Homo sapiens, UniProt P21917).
T2 sequence (P21917 whole entry): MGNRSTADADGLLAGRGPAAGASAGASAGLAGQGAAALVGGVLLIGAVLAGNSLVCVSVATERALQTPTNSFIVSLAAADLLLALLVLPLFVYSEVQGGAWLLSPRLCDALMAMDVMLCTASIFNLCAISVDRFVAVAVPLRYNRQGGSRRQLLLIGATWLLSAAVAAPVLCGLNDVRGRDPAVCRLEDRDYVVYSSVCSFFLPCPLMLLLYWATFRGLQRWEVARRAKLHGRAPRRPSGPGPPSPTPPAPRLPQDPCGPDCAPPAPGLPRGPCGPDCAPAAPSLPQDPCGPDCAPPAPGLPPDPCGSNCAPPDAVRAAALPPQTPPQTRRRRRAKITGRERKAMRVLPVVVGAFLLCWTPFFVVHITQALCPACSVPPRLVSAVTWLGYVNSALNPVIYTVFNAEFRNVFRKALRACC
The assay can be described thus: Displacement of [3H]spiperone from human D4.4 receptor expressed in CHO cells. In kind it is cell-based.

For the next assay, the species on record is Homo sapiens. The assay can be described thus: Selectivity ratio of Ki for human D4.4 receptor to Ki for human D3 receptor.
Assay [3] has as its target T1, D(2) dopamine receptor. The experiment in a line: Displacement of [3H]spiperone from human D2 receptor expressed in CHO cells assessed as dissociation half life. In kind it is cell-based.
For assay [4], the target named is T1, D(2) dopamine receptor. The experiment in a line: Antagonist activity at human D2long receptor expressed in CHO10001 cells assessed as inhibition of agonist-stimulated [3H]thymidine incorporation into cells by mitogenesis assay. It counts as functional, cell-based.
In assay [5] the target is T1, D(2) dopamine receptor. The assay can be described thus: Displacement of [3H]spiperone from human D2short receptor expressed in CHO cells in presence of 100 mM sodium chloride. In kind it is cell-based. In short, it runs like this: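 Buffer was 50 mM Tris, 1.0 mM EDTA, 5.0 mM MgCl2, 100 μg/mL bacitracin and 5 μg/mL soybean trypsin inhibitor, pH 7.4, plus NaCl at a final 100 mM. Curves were fitted by sigmoidal nonlinear regression with a free Hill coefficient.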

Calls of active or inactive are those of the source. The calls are words filed in the database; no cut-off is given here.

D(3) dopamine receptor, sequence (P35462 whole entry): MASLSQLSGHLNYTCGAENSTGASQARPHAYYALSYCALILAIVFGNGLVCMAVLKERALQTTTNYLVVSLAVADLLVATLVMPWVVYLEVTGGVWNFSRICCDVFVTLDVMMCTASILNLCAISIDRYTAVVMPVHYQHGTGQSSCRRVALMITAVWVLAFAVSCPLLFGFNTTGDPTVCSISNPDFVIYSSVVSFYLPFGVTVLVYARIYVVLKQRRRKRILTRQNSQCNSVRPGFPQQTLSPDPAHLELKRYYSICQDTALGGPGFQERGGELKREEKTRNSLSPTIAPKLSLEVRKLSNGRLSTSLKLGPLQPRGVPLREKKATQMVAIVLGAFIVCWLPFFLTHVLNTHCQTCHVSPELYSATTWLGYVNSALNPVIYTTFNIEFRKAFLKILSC
D(1A) dopamine receptor, sequence (P50130 whole entry): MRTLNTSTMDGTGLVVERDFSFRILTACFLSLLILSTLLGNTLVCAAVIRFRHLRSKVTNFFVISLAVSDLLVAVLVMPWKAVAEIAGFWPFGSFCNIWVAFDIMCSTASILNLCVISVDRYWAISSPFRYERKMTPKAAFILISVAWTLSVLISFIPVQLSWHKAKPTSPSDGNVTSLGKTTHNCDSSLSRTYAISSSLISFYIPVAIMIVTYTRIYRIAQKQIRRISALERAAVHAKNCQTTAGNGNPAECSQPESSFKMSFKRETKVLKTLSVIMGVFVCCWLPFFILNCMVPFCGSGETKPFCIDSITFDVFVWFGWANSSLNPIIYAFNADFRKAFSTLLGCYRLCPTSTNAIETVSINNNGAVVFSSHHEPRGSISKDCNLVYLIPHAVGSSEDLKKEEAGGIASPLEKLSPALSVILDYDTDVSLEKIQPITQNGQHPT

As for `COc1cc(CN2CCN(c3ccccc3OC)CC2)ccc1OCCCc1cn(CCOCCOCCn2cc(CCCOc3ccc(CN4CCN(c5ccccc5OC)CC4)cc3OC)nn2)nn1`, the Ki came to 61 nM on D(3) dopamine receptor; 2.8 nM on D(2) dopamine receptor [1]; 220 nM on D(1A) dopamine receptor; 3.7 nM at D(2) dopamine receptor [2]; 12 nM at D(4) dopamine receptor.
For `CCCc1cn(CCCCCCCCn2cc(CCCOc3ccc(CN4CCN(c5ccccc5OC)CC4)cc3OC)nn2)nn1`, the Ki on D(3) dopamine receptor is 230 nM; on D(2) dopamine receptor [1], 36 nM; on D(1A) dopamine receptor, 400 nM; at D(2) dopamine receptor [2], 32 nM; at D(4) dopamine receptor, 14 nM.
Consider `COc1cc(CN2CCN(c3ccccc3OC)CC2)ccc1OCc1cn(CCOCCOCCn2cc(COc3ccc(CN4CCN(c5ccccc5OC)CC4)cc3OC)nn2)nn1`, for which the Ki amounted to 36 nM at D(3) dopamine receptor; 3.3 nM at D(2) dopamine receptor [1]; 390 nM at D(1A) dopamine receptor; 3.4 nM at D(2) dopamine receptor [2]; 6.8 nM at D(4) dopamine receptor.
For `CCCCn1cc(COc2ccc(CN3CCN(c4ccccc4OC)CC3)cc2OC)nn1`, the Ki on D(3) dopamine receptor is 320 nM; at D(2) dopamine receptor [1], 63 nM; on D(1A) dopamine receptor it was 2300 nM; at D(2) dopamine receptor [2], 70 nM; on D(4) dopamine receptor, 3.3 nM. In addition, the Ratio Ki in the assay filed under Homo sapiens is 80.
For `CCCCn1cc(CCCCOc2ccc(CN3CCN(c4ccccc4OC)CC3)cc2OC)nn1`, the Ki on D(3) dopamine receptor was 590 nM; on D(2) dopamine receptor [1], 52 nM; at D(1A) dopamine receptor it was 2500 nM; at D(2) dopamine receptor [2] it was 67 nM; at D(4) dopamine receptor, 13 nM.
Turning to `COc1cc(CN2CCN(c3ccccc3OC)CC2)ccc1OCCCc1cn(CCCCCCCCCCn2cc(CCCOc3ccc(CN4CCN(c5ccccc5OC)CC4)cc3OC)nn2)nn1`, the Ki at D(3) dopamine receptor worked out at 96 nM; at D(2) dopamine receptor [1], 23 nM; at D(1A) dopamine receptor, 250 nM; on D(2) dopamine receptor [2] it was 17 nM; on D(4) dopamine receptor it was 19 nM.
As to `COc1cc(CN2CCN(c3ccccc3OC)CC2)ccc1OCCCc1cn(CCCCCCCCn2cc(CCCOc3ccc(CN4CCN(c5ccccc5OC)CC4)cc3OC)nn2)nn1`, the Ratio Ki in the assay listed under Homo sapiens was determined as 5. Also, the T1/2 on D(2) dopamine receptor [3] came out at 2.17 h. Further, the inhibition entry on D(2) dopamine receptor [4] was “Active”. Besides, the figures for the inhibitory constant (Ki) at D(1A) dopamine receptor, at D(2) dopamine receptor [5] and at D(4) dopamine receptor were 220 nM, 12 nM and 15 nM, respectively.
Take `COc1cc(CN2CCN(c3ccccc3OC)CC2)ccc1OCc1cn(CCCCCCCCn2cc(COc3ccc(CN4CCN(c5ccccc5OC)CC4)cc3OC)nn2)nn1`: the Ki on D(3) dopamine receptor stood at 31 nM; at D(2) dopamine receptor [1] it was 16 nM; on D(1A) dopamine receptor it was 210 nM; at D(2) dopamine receptor [2], 25 nM; at D(4) dopamine receptor it was 5.4 nM. In addition, the Ratio Ki in the assay listed under Homo sapiens was found to be 5.
Consider `COc1cc(CN2CCN(c3ccccc3OC)CC2)ccc1OCCCc1cn(CCOCCOCCOCCn2cc(CCCOc3ccc(CN4CCN(c5ccccc5OC)CC4)cc3OC)nn2)nn1`, for which the Ki on D(3) dopamine receptor was 72 nM; on D(2) dopamine receptor [1], 4.8 nM; at D(1A) dopamine receptor, 270 nM; at D(2) dopamine receptor [2], 6.2 nM; at D(4) dopamine receptor, 19 nM.
In the case of `CCOCCn1cc(COc2ccc(CN3CCN(c4ccccc4OC)CC3)cc2OC)nn1`, the Ki at D(3) dopamine receptor was determined as 440 nM; at D(2) dopamine receptor [1], 68 nM; at D(1A) dopamine receptor, 3800 nM; on D(2) dopamine receptor [2], 100 nM; on D(4) dopamine receptor it was 8.4 nM.
As for `CCCCn1cc(CCCOc2ccc(CN3CCN(c4ccccc4OC)CC3)cc2OC)nn1`, in the assay listed under Homo sapiens, the Ratio Ki is 80. In addition, the T1/2 at D(2) dopamine receptor [3] turned out to be 2 h. Also, the inhibition entry on D(2) dopamine receptor [4] was “Active”. Also, the Ki at D(1A) dopamine receptor came out at 1500 nM; on D(2) dopamine receptor [5], 35 nM; on D(4) dopamine receptor, 7.2 nM.
For the compound `COc1cc(CN2CCN(c3ccccc3OC)CC2)ccc1OCCCc1cn(CCCCCCCCn2cc(CCCOc3ccc(CN4CCN(C5CCCCC5)CC4)cc3OC)nn2)nn1`, the values for the Ki at D(1A) dopamine receptor and at D(4) dopamine receptor were 480 nM and 19 nM, respectively.
Consider `COc1cc(CN2CCN(c3ccccc3OC)CC2)ccc1OCCCCc1cn(CCCCCCCCCCn2cc(CCCCOc3ccc(CN4CCN(c5ccccc5OC)CC4)cc3OC)nn2)nn1`, for which the inhibition constant Ki is 74 nM on D(3) dopamine receptor; 17 nM on D(2) dopamine receptor [1]; 300 nM on D(1A) dopamine receptor; 8.2 nM on D(2) dopamine receptor [2]; 11 nM on D(4) dopamine receptor.
Regarding `COc1cc(CN2CCN(C)CC2)ccc1OCCCc1cn(CCCCCCCCn2cc(CCCOc3ccc(CN4CCN(c5ccccc5OC)CC4)cc3OC)nn2)nn1`, the Ki was determined as 980 nM at D(1A) dopamine receptor and 12 nM on D(4) dopamine receptor.
Regarding `CCOCCn1cc(CCCOc2ccc(CN3CCN(c4ccccc4OC)CC3)cc2OC)nn1`, the Ki was found to be 250 nM on D(3) dopamine receptor; 18 nM on D(2) dopamine receptor [1]; 870 nM at D(1A) dopamine receptor; 16 nM on D(2) dopamine receptor [2]; 6.4 nM at D(4) dopamine receptor.
